# Measurements pooled from the literature.
# Compare with care: the assays were run in different laboratories.
# RPS6KA3: Ribosomal protein S6 kinase alpha-3 (RPS6KA3, Homo sapiens, UniProt P51812)
# RPS6KA3 N-terminal kinase domain: Ribosomal protein S6 kinase alpha-3, N-terminal kinase domain (RPS6KA3, Homo sapiens, UniProt P51812)
# RPS6KA3 C-terminal kinase domain: Ribosomal protein S6 kinase alpha-3, C-terminal kinase domain (RPS6KA3, Homo sapiens, UniProt P51812)
Structure (SMILES),target,test,system,setting,endpoint,result
Cc1ccc(NC(=O)c2ccc(C)c(C(F)(F)F)c2)cc1C#Cc1nn(C2CCC(O)CC2)c2ncnc(N)c12 (stereo not drawn),RPS6KA3,cell-free assay,,10 µM,remaining signal,44%
CCN(CC)c1ccc(C2=NNC(=O)CC2C)cc1[N+](=O)[O-] (stereo not drawn),RPS6KA3,"enzyme activity, inhibitor",,10 µM,remaining activity,100%
CCCCNc1ncc2c(-c3ccc(F)cc3)nn(C[C@H]3CC[C@H](N)CC3)c2n1,RPS6KA3 N-terminal kinase domain,"target engagement in cells, inhibitor, chemoproteomics",,20 mM,inhibition,32.6%
CCOCCn1cc(C(=O)Nc2ccc(-n3nc(-c4cccnc4)cc3C(F)(F)F)cn2)ccc1=O,RPS6KA3 C-terminal kinase domain,"cell-free assay, competition with immobilised ligand",,1 µM,remaining binding,87%
O=C1NC(=O)c2cc(Nc3ccc(F)cc3)c(Nc3ccc(F)cc3)cc21,RPS6KA3,cell-free assay,,0.5 µM,remaining signal,118%
COc1cccc2c(NCc3ccccc3)nc(-n3c(N)nc4ccccc43)nc12,RPS6KA3 N-terminal kinase domain,"target engagement in cells, inhibitor, chemoproteomics",,20 mM,inhibition,34.2%
CCOc1cc(-c2nncn2C)ccc1Nc1ncc2cc(C)nc(NCC(C)(C)C)c2n1,RPS6KA3,"enzyme activity, inhibitor, FRET",,1 µM,inhibition,18%
CC1CCCN1c1nccc(-c2cnn3ncccc23)n1 (stereo not drawn),RPS6KA3 C-terminal kinase domain,"binding, competition with immobilised ligand",,1 µM,remaining binding,100%
CNCc1ccccc1-c1csc([C@H](C)Nc2nc(C)nc3cc(OC)c(OC)cc23)c1,RPS6KA3 C-terminal kinase domain,"cell-free assay, competition with immobilised ligand",,1 µM,remaining binding,78%
CC/C(=N\NC(=O)C(C)Nc1ccccc1)c1ccc(O)c(C)c1O (stereo not drawn),RPS6KA3,"enzyme activity, inhibitor",,0.1 µM,inhibition,45.7%
CNC(=O)c1cc(Oc2ccc(NC(=O)Nc3ccc(Cl)c(C(F)(F)F)c3)cc2)ccn1,RPS6KA3,"enzyme activity, inhibitor",,0.3 µM,inhibition,22%
N#CCCc1ccc2c(c1)-c1[nH]c3ccc([N+](=O)[O-])cc3c1CC(=O)N2,RPS6KA3,cell-free assay,,0.5 µM,remaining signal,28.6%
CNc1cccc2cc(C(=O)Nc3ccc(C(=O)O)cc3)c(=O)[nH]c12,RPS6KA3,"enzyme activity, inhibitor",,10 µM,inhibition,2.2%
Cc1ccc(C(=O)Nc2ccc(CN3CCN(C)CC3)c(C(F)(F)F)c2)cc1C#Cc1cnc2cccnn12,RPS6KA3,"enzyme activity, inhibitor",,23.5 nM,activity vs control,82%
CN(c1nccc(-c2cnn3ncccc23)n1)C1CC1,RPS6KA3 C-terminal kinase domain,"binding, competition with immobilised ligand",,1 µM,remaining binding,100%
C[C@H](c1ccc(F)cc1)N(Cc1cccc(C(=O)O)c1)C(=O)c1cnc2ccccc2c1,RPS6KA3 C-terminal kinase domain,"cell-free assay, competition with immobilised ligand",,1 µM,remaining binding,89%
Oc1cccc(-c2nc(N3CCOCC3)c3oc4ncccc4c3n2)c1,RPS6KA3,"enzyme activity, inhibitor",,10 µM,remaining activity,96%
COc1ccc2c(O[C@@H]3C[C@H]4C(=O)N[C@]5(C(=O)O)CC5/C=C\CCCCC[C@H](NC(=O)OC5CCCC5)C(=O)N4C3)cc(-c3csc(NC(=O)C(C)C)n3)nc2c1C (stereo partly drawn),RPS6KA3 N-terminal kinase domain,"cell-free assay, competition with immobilised ligand",,1 µM,remaining binding,100%
Cc1ccc(C(=O)NCc2ccsc2)cc1C#Cc1cn(C(C)C)c2ncnc(N)c12,RPS6KA3,"enzyme activity, inhibitor",,1 µM,activity vs control,92%
COc1cc2ncnc(Nc3ccc(Oc4ccccc4)c(C)c3C)c2cc1OC,RPS6KA3,"enzyme activity, inhibitor",,1 µM,inhibition,-1%
COc1cc(/C=C/C(=O)CC(=O)/C=C/c2ccc(O)c(OC)c2)ccc1O,RPS6KA3,"enzyme activity, inhibitor",,1 µM,activity vs control,66%
CNc1cc(Oc2cc(C(=O)Nc3cc(N4CCN(C)CC4)cc(C(F)(F)F)c3)ccc2C)ncn1,RPS6KA3 C-terminal kinase domain,"target engagement in cells, inhibitor, chemoproteomics",Huh-7,1 µM,inhibition,-50.6%
FC(F)(F)Oc1cccc(-c2cnc3ccc(-c4ccncc4)nn23)c1,RPS6KA3,"enzyme activity, inhibitor, radiometric",,1 µM,activity vs control,105%
CN(C)C(=O)Cn1cc(-c2nc([C@@](C)(c3ccc(-c4cnc(N)nc4)cc3)C3CC3)no2)cn1,RPS6KA3 N-terminal kinase domain,"cell-free assay, competition with immobilised ligand",,1 µM,remaining binding,83%
C[C@@H]1CCN(c2nccc(-c3cnn4ncccc34)n2)C1,RPS6KA3 N-terminal kinase domain,"binding, competition with immobilised ligand",,1 µM,remaining binding,74%
CCCOc1ccc([C@@H]2[C@@H](C(=O)O)[C@H](c3ccc4c(c3)OCO4)CN2CC(=O)Nc2c(CC)cccc2CC)cc1,RPS6KA3 C-terminal kinase domain,"cell-free assay, competition with immobilised ligand",,1 µM,remaining binding,76%
COc1cc(Nc2cnc(C#N)c(O[C@H](C)CN(C)C)n2)ncc1-c1cnn(C)c1,RPS6KA3,"enzyme activity, inhibitor, radiometric",,10 µM,remaining activity,34%
C[C@H](NC(=O)c1cnc2n1[C@](C)(Cc1ccc(C#N)cc1)C(=O)N2c1cc(Cl)c(F)c(Cl)c1)C(=O)NC1(c2ccccn2)CC1,RPS6KA3 C-terminal kinase domain,"cell-free assay, competition with immobilised ligand",,1 µM,remaining binding,100%
CC(C)(C)c1nc2c(s1)c1nc(N)ncc1c1ccc(NS(=O)(=O)c3c(F)cccc3F)c(F)c12,RPS6KA3,"enzyme activity, inhibitor, radiometric",,1 µM,remaining activity,90%
CN(CCCC(F)(F)F)c1nccc(-c2cnn3ncccc23)n1,RPS6KA3 N-terminal kinase domain,"binding, competition with immobilised ligand",,1 µM,remaining binding,100%
Cn1cncc1C1=CN(c2ncnc3[nH]cnc23)CCS1,RPS6KA3,"enzyme activity, inhibitor, radiometric",,2 µM,inhibition,66%
Cc1ccc(Nc2nccc(N(C)c3ccc4c(C)n(C)nc4c3)n2)cc1S(N)(=O)=O,RPS6KA3,"enzyme activity, inhibitor",,0.3 µM,inhibition,31%
c1cnn2ncc(-c3ccnc(N4CCC45COC5)n3)c2c1,RPS6KA3 C-terminal kinase domain,"binding, competition with immobilised ligand",,1 µM,remaining binding,100%
Nc1nc(Nc2ccccc2)sc1C(=O)c1c(F)cccc1F,RPS6KA3,"enzyme activity, inhibitor",,10 µM,remaining activity,38%
Clc1ccc(Nc2nnc(Cc3ccncc3)c3ccccc23)cc1,RPS6KA3,cell-free assay,,0.5 µM,remaining signal,101%
Nc1ncnc2occ(-c3ccc(NC(=O)Nc4cc(C(F)(F)F)ccc4F)cc3)c12,RPS6KA3 C-terminal kinase domain,"cell-free assay, inhibitor",,20 µM,remaining signal,100%
N[C@H]1CCN(c2nccc(-c3cnn4ncccc34)n2)C1,RPS6KA3 C-terminal kinase domain,"binding, competition with immobilised ligand",,1 µM,remaining binding,40%
CC(C)(C)C(=O)c1sc(NC2CCCCC2)nc1N,RPS6KA3,"enzyme activity, inhibitor",,10 µM,remaining activity,104%
COc1cc2ncnc(Nc3ccc(F)c(Cl)c3)c2cc1OCCCN1CCOCC1,RPS6KA3,cell-free assay,,0.5 µM,remaining signal,100%
COc1ccc2c(c1)O[C@H](c1ccc(OC)c(OC)c1)C[C@@H]2NC(=O)C1(c2ccc3c(c2)OC(F)(F)O3)CC1,RPS6KA3 C-terminal kinase domain,"cell-free assay, competition with immobilised ligand",,1 µM,remaining binding,93%
CN(C)C1CCN(CC#Cc2nn(C3CCCC3)c3nc(NCc4ccccc4)ncc23)C1 (stereo not drawn),RPS6KA3,"enzyme activity, inhibitor, FRET",,0.1 µM,inhibition,5%
O=C(Nc1cnn(-c2csc(C(=O)NC3COC3)c2)c1)Nc1c(F)cccc1Cl,RPS6KA3,"enzyme activity, inhibitor",,5 µM,remaining activity,79.9%
